Measured values from ChEMBL document CHEMBL5705885, “CYT387, a selective JAK1/JAK2 inhibitor: in vitro assessment of kinase selectivity and preclinical studies using cell lines and primary cells from polycythemia vera patients” (Leukemia, 2009).

Tests used:
[1] = molecular target: Vascular endothelial growth factor receptor 1 (Homo sapiens, UniProt P17948); assay: Inhibition of FLT1 (unknown origin)
[2] = molecular target: Serine/threonine-protein kinase N1 (Homo sapiens, UniProt Q16512); conditions: dose 100.0 nM
Activin receptor type-1B = Activin receptor type-1B (Homo sapiens, UniProt P36896); assay: Inhibition of ACVR1B (unknown origin)
[3] = molecular target: MAP kinase-activated protein kinase 2 (Homo sapiens, UniProt P49137); assay: Inhibition of MAPKAPK2 (unknown origin)
[4] = molecular target: Calcium/calmodulin-dependent protein kinase type 1D (Homo sapiens, UniProt Q8IU85); conditions: dose 100.0 nM
[5] = molecular target: Serine/threonine-protein kinase Sgk1 (Homo sapiens, UniProt O00141); assay: Inhibition of SGK (unknown origin)
SRSF protein kinase 2 = SRSF protein kinase 2 (Homo sapiens, UniProt P78362); assay: Inhibition of SRPK2 (unknown origin)
Ephrin type-B receptor 3 = Ephrin type-B receptor 3 (Homo sapiens, UniProt P54753); assay: Inhibition of EPHB3 (unknown origin)
[6] = molecular target: Testis-specific serine/threonine-protein kinase 2 (Homo sapiens, UniProt Q96PF2); assay: Inhibition of STK22B (unknown origin)
[7] = molecular target: Protein kinase C gamma type (Homo sapiens, UniProt P05129); assay: Inhibition of PRKCG (unknown origin)
[8] = molecular target: Tyrosine-protein kinase Fes/Fps (Homo sapiens, UniProt P07332); assay: Inhibition of FES (unknown origin)
[9] = molecular target: Glycogen synthase kinase-3 alpha (Homo sapiens, UniProt P49840); assay: Inhibition of GSK3alpha (unknown origin)
[10] = molecular target: Calcium/calmodulin-dependent protein kinase type II subunit alpha (Homo sapiens, UniProt Q9UQM7); assay: Inhibition of CAMK2 alpha (unknown origin)
[11] = molecular target: Macrophage-stimulating protein receptor (Homo sapiens, UniProt Q04912); assay: Inhibition of MST1R (unknown origin)
[12] = molecular target: Fibroblast growth factor receptor 1 (Homo sapiens, UniProt P11362); assay: Inhibition of FGFR1 (unknown origin)
[13] = molecular target: Tyrosine-protein kinase receptor TYRO3 (Homo sapiens, UniProt Q06418); assay: Inhibition of TYRO3 (unknown origin)
[14] = molecular target: Serine/threonine-protein kinase Sgk1 (Homo sapiens) (UniProt O00141); conditions: dose 100.0 nM
Ephrin type-A receptor 2 = Ephrin type-A receptor 2 (Homo sapiens, UniProt P29317); assay: Inhibition of EPHA2 (unknown origin)
[15] = molecular target: Tyrosine-protein kinase SYK (Homo sapiens, UniProt P43405); assay: Inhibition of SYK (unknown origin)
[16] = Inhibition of CDK2/cyclin A (unknown origin); design: species or system Homo sapiens
[17] = molecular target: Serine/threonine-protein kinase PAK 2 (Homo sapiens, UniProt Q13177); assay: Inhibition of PAK2 (unknown origin)
[18] = system: RAF proto-oncogene serine/threonine-protein kinase (Homo sapiens), P04049 [Y340D]; conditions: dose 100.0 nM
Aurora kinase C = Aurora kinase C (Homo sapiens, UniProt Q9UQB9); assay: Inhibition of AURKC (unknown origin)
K562 = assay: Antiproliferative activity against human K562 cells measured after 72 hrs by Alamar blue staining based analysis; type: functional, cell-based; conditions: K562, 72 h
In short: (§1)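 Cells were exposed for 72 h at 37 °C under 5% CO2 to compound made up as DMSO stock and diluted in culture medium. Proliferation was then read by Alamar Blue.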

[19] = molecular target: Mitogen-activated protein kinase kinase kinase 9 (Homo sapiens, UniProt P80192); assay: Inhibition of MAP3K9 (unknown origin)
Insulin receptor = Insulin receptor (Homo sapiens, UniProt P06213); assay: Inhibition of INSR (unknown origin)
[20] = molecular target: Platelet-derived growth factor receptor alpha (Homo sapiens, UniProt P16234); assay: Inhibition of PDGFRA (unknown origin)
[21] = molecular target: Serine/threonine-protein kinase PAK 4 (Homo sapiens, UniProt O96013); conditions: dose 100.0 nM
[22] = molecular target: T1, Mitogen-activated protein kinase kinase kinase 8 (Homo sapiens, UniProt P41279); conditions: dose 100.0 nM
[23] = molecular target: Protein-tyrosine kinase 6 (Homo sapiens, UniProt Q13882); assay: Inhibition of PTK6 (unknown origin)
Ephrin type-A receptor 1 = Ephrin type-A receptor 1 (Homo sapiens, UniProt P21709); assay: Inhibition of EPHA1 (unknown origin)
[24] = molecular target: Serine/threonine-protein kinase TBK1 (Homo sapiens) (UniProt Q9UHD2); conditions: dose 100.0 nM
[25] = molecular target: Mitogen-activated protein kinase 12 (Homo sapiens, UniProt P53778); assay: Inhibition of MAPK12 (unknown origin)
[26] = molecular target: Dual specificity protein kinase CLK1 (Homo sapiens, UniProt P49759); assay: Inhibition of CLK1 (unknown origin)
Ephrin type-A receptor 3 = Ephrin type-A receptor 3 (Homo sapiens, UniProt P29320); assay: Inhibition of EPHA3 (unknown origin)
[27] = molecular target: Tyrosine-protein kinase Srms (Homo sapiens, UniProt Q9H3Y6); assay: Inhibition of SRMS (unknown origin)
[28] = molecular target: Ribosomal protein S6 kinase alpha-3 (Homo sapiens, UniProt P51812); assay: Inhibition of RPS6KA3 (unknown origin)
[29] = molecular target: T1, Mitogen-activated protein kinase kinase kinase 8; assay: Inhibition of MAP3K8 (unknown origin)
[30] = molecular target: Serine/threonine-protein kinase Sgk3 (Homo sapiens, UniProt Q96BR1); assay: Inhibition of SGKL (unknown origin)
[31] = molecular target: Cyclin-dependent kinase 5/CDK5 activator 1 (Homo sapiens) (UniProt Q00535+Q15078); conditions: dose 100.0 nM
[32] = molecular target: Tyrosine-protein kinase Blk (Homo sapiens, UniProt P51451); assay: Inhibition of BLK (unknown origin)
Homo sapiens = species on record: Homo sapiens; conditions: dose 100.0 nM
[33] = molecular target: Protein kinase C beta type (Homo sapiens, UniProt P05771); assay: Inhibition of PRKCB1 (unknown origin)
[34] = molecular target: Receptor tyrosine-protein kinase erbB-2 (Homo sapiens, UniProt P04626); assay: Inhibition of ERBB2 (unknown origin)
[35] = molecular target: Homeodomain-interacting protein kinase 1 (Homo sapiens, UniProt Q86Z02); assay: Inhibition of HIPK1 (unknown origin)
[36] = molecular target: PAS domain-containing serine/threonine-protein kinase (Homo sapiens, UniProt Q96RG2); assay: Inhibition of PASK (unknown origin)
[37] = molecular target: Tyrosine-protein kinase ABL1 (Homo sapiens) (UniProt P00519); conditions: dose 100.0 nM
[38] = molecular target: Fibroblast growth factor receptor 3 (Homo sapiens, UniProt P22607); assay: Inhibition of FGFR3 (unknown origin)
MV4-11 = assay: Antiproliferative activity against human MV4-11 cells measured after 72 hrs by Alamar blue staining based analysis; type: functional, cell-based; conditions: MV4-11, 72 h; in short: as §1

T1 sequence (P41279 whole entry): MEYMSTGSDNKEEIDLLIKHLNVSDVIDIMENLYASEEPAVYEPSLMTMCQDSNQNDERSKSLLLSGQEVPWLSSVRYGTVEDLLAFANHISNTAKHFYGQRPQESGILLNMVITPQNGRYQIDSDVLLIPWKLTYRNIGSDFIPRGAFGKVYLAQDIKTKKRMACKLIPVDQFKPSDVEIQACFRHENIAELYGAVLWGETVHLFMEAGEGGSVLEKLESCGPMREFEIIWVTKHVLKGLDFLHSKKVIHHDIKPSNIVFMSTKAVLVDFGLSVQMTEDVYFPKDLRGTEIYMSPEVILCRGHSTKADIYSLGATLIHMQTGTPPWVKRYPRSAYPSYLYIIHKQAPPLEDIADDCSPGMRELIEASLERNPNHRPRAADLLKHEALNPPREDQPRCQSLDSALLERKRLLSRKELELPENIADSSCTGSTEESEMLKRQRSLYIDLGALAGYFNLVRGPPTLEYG
Chain of Ephrin type-A receptor 1 (P21709 whole entry): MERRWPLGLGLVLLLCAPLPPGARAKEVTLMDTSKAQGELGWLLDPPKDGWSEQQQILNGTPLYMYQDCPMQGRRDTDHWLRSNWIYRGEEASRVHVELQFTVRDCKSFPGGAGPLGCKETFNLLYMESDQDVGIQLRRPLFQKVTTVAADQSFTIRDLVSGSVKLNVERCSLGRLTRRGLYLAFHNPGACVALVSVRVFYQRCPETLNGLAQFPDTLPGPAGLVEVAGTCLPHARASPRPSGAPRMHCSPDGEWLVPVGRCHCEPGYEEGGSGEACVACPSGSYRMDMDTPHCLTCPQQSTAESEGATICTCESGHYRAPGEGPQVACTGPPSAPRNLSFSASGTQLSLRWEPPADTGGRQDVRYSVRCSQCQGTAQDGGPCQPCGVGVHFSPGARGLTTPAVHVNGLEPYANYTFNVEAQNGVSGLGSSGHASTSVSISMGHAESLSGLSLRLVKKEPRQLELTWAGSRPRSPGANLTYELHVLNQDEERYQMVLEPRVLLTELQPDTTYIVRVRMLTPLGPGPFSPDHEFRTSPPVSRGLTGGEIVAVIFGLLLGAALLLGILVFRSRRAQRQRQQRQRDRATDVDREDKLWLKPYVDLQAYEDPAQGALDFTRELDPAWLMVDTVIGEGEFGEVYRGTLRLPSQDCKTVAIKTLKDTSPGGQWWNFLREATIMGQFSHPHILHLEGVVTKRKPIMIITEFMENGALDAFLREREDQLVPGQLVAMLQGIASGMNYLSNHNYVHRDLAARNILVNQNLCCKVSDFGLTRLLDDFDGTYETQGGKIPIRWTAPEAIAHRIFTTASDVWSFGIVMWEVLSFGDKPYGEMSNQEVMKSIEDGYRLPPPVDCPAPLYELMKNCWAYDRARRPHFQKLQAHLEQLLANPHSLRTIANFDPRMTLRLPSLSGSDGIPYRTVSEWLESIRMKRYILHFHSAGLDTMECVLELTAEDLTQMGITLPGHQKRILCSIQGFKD
Chain of Calcium/calmodulin-dependent protein kinase type 1D (Q8IU85 whole entry, looked up): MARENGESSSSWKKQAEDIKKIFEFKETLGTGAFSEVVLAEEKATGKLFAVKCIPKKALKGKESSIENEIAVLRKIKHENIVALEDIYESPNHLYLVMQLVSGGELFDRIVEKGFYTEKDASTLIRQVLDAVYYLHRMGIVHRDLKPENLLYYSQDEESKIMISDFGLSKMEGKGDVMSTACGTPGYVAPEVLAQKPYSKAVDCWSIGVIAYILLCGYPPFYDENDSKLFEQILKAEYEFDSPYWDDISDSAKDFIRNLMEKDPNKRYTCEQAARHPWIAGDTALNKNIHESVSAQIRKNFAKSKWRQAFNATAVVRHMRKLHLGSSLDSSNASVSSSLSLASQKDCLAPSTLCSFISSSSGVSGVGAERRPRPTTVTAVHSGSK
Chain of Tyrosine-protein kinase Srms (Q9H3Y6 whole entry): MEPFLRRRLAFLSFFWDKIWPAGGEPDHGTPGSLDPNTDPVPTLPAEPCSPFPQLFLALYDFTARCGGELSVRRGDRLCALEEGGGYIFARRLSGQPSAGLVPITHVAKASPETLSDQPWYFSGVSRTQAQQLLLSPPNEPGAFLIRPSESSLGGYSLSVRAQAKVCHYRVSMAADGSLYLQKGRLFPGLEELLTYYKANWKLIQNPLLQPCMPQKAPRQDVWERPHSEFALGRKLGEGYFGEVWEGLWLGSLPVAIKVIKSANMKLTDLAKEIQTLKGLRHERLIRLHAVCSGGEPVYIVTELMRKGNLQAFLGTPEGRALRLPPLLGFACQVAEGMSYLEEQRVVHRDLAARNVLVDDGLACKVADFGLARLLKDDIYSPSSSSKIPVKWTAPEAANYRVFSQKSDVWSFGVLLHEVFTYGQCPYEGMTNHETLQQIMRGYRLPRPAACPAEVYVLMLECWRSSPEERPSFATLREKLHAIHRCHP
Chain of SRSF protein kinase 2 (P78362 whole entry): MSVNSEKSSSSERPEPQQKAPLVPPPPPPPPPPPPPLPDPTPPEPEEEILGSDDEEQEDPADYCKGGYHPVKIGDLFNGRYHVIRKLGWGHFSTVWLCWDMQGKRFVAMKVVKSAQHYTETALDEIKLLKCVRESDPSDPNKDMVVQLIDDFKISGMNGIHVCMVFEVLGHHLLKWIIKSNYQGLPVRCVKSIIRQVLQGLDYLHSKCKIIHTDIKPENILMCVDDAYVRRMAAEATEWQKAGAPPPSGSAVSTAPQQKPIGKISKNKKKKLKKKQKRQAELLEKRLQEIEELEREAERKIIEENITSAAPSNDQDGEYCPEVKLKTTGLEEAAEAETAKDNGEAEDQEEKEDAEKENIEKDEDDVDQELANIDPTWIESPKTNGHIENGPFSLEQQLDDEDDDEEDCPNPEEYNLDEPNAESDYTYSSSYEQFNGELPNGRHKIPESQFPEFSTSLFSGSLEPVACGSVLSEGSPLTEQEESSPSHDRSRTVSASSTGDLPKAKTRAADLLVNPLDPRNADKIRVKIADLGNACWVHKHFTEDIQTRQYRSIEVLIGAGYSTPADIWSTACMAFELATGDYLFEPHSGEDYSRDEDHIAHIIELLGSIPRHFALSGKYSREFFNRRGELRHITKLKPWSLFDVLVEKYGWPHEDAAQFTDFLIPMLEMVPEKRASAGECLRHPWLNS
Chain of Mitogen-activated protein kinase 12 (P53778 whole entry): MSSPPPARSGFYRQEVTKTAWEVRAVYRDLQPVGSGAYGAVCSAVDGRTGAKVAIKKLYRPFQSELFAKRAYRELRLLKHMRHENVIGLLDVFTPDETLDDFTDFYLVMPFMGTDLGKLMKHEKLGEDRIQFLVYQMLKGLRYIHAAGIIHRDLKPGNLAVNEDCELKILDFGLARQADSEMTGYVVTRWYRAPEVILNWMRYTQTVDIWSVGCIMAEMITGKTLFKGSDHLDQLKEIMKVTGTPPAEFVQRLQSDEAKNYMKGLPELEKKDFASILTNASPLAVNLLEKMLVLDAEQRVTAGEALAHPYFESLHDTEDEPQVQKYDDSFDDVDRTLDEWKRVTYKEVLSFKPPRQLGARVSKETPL
Chain of Ephrin type-A receptor 3 (P29320 whole entry): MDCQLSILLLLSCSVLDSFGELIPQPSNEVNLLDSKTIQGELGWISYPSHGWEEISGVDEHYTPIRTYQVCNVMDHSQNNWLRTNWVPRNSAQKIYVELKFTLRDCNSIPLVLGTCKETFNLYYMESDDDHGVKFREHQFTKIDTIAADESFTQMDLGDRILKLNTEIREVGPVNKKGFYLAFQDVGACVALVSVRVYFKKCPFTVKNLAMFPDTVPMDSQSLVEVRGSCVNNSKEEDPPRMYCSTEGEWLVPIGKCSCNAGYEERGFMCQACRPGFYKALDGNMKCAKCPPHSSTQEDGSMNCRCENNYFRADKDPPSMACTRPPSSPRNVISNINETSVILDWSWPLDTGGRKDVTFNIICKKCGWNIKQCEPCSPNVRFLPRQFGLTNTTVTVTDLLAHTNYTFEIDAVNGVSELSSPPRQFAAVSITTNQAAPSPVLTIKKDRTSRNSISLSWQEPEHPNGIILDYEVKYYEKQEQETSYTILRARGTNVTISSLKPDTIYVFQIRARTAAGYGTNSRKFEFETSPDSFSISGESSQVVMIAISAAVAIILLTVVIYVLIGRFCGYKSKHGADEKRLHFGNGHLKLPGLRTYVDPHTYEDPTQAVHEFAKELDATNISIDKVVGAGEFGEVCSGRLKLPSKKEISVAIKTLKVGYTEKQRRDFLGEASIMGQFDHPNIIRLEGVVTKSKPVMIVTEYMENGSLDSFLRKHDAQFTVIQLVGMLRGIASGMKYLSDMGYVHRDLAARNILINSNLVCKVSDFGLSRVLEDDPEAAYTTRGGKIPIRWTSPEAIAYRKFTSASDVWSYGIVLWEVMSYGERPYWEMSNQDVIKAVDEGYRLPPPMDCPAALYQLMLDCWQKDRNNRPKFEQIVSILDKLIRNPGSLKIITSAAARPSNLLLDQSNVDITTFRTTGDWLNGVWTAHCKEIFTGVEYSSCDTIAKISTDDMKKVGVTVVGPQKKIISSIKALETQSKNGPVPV
Chain of Serine/threonine-protein kinase PAK 4 (O96013 whole entry, looked up): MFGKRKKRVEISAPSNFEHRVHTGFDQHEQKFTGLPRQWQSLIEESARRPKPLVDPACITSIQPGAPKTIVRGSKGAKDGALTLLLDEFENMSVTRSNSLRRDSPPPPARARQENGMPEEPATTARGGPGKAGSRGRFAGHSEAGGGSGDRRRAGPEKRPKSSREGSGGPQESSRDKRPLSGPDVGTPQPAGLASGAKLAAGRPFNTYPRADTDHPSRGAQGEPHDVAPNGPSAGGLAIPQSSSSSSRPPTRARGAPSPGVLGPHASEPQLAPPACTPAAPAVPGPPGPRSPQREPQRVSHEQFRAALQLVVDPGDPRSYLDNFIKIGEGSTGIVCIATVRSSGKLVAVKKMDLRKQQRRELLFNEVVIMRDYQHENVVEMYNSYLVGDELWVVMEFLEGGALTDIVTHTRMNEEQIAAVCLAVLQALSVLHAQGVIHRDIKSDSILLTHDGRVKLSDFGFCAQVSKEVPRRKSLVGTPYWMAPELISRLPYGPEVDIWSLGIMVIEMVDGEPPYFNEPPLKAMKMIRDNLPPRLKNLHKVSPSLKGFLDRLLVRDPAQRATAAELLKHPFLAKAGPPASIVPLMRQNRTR

For `N#CCNC(=O)c1ccc(-c2ccnc(Nc3ccc(N4CCOCC4)cc3)n2)cc1` [MOMELOTINIB], the IC50 [1] was greater than 1000 nM, the inhibition [2] was less than 50% and the IC50 (Activin receptor type-1B) was less than 1000 nM. For the same compound, the IC50 [3] was greater than 1000 nM, the inhibition [4] was less than 50% and the IC50 [5] was less than 1000 nM. The IC50 (SRSF protein kinase 2) was greater than 1000 nM, the IC50 (Ephrin type-B receptor 3) was greater than 1000 nM and the IC50 [6] was greater than 1000 nM. It also gave an IC50 [7] of less than 1000 nM, an IC50 [8] greater than 1000 nM and an IC50 [9] greater than 1000 nM. For the same compound, the IC50 [10] was greater than 1000 nM, the IC50 [11] was less than 1000 nM and the IC50 [12] was greater than 1000 nM. For the same compound, the IC50 [13] was less than 1000 nM, the inhibition [14] was less than 50% and the IC50 (Ephrin type-A receptor 2) was greater than 1000 nM. The IC50 [15] was less than 1000 nM, the IC50 [16] was less than 100 nM and the IC50 [17] was greater than 1000 nM. The inhibition [18] was less than 50%, the IC50 (Aurora kinase C) was less than 1000 nM and the IC50 (K562) was 58000 nM. The IC50 [19] was less than 1000 nM, the IC50 (Insulin receptor) was greater than 1000 nM and the IC50 [20] was less than 1000 nM. The inhibition [21] was less than 50%, the inhibition [22] was less than 50% and the IC50 [23] was greater than 1000 nM. The IC50 (Ephrin type-A receptor 1) was greater than 1000 nM, the inhibition [24] was greater than 50% and the IC50 [25] was greater than 1000 nM. The IC50 [26] was less than 1000 nM, the IC50 (Ephrin type-A receptor 3) was greater than 1000 nM and the IC50 [27] was greater than 1000 nM. It also gave an IC50 [28] greater than 1000 nM, an IC50 [29] of less than 1000 nM and an IC50 [30] greater than 1000 nM. For the same compound, the inhibition [31] was less than 50%, the IC50 [32] was greater than 1000 nM and the inhibition (Homo sapiens) was greater than 50%. For the same compound, the IC50 [33] was greater than 1000 nM, the IC50 [34] was greater than 1000 nM and the IC50 [35] was less than 1000 nM. It also gave an IC50 [36] greater than 1000 nM, an inhibition [37] of less than 50% and an IC50 [38] greater than 1000 nM. For the same compound, the IC50 (MV4-11) was 3000 nM.
